Assay outcomes as filed in PubChem.
HTR2A ag – mouse Htr2a agonists via beta-arrestin recruitment, primary screen, cell-based, luminescence; 5-hydroxytryptamine receptor 2A (Mus musculus), P35363; CHO-K1 mHTR2A beta-arrestin complementation; percent of 30 µM serotonin response; activation, % at 7.6 µM; 360,000 tested, 0.66% active; AID 624169, 2012;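 active = activation above a run cutoff, the mean activation of all tested compounds plus 3 SD, cut at about 14% in these data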;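 also: 0% = plate median of compound wells and 100% = 30 µM serotonin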
Target sequence (P35363 whole entry, looked up): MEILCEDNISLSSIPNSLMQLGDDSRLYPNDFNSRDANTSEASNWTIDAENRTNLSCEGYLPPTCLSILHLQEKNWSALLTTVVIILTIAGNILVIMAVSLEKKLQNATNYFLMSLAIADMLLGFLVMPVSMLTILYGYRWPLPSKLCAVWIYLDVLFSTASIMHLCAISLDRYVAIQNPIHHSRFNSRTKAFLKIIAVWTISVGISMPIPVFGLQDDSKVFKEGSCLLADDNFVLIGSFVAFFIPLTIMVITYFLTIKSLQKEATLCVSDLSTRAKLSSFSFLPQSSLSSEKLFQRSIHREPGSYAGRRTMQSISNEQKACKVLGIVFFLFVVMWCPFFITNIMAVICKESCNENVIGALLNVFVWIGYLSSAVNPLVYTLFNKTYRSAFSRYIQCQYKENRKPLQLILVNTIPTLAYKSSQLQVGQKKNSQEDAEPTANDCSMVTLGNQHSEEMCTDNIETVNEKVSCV
EBI2 block – EBI2 receptor antagonists, beta-arrestin recruitment, primary screen, cell-based, luminescence, 7a,25-OHC stimulation, uHTS; 7a,25-OHC stimulated; G-protein coupled receptor 183 (Homo sapiens), P32249; 360,000 tested, 0.81% active; inhibition, % at 5 µM; in the data active = inhibition above about 38%;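 also: enzyme fragment complementation signal reports receptor beta-arrestin coupling in cells; 0% = agonist plus DMSO wells and 100% = wells without agonist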
MC4R antagonist – MC4R antagonists of cAMP signaling, primary screen, cell-based, TR-FRET, antagonist arm of biased-ligand search. Melanocortin receptor 4 (Homo sapiens), P32245. MC4R-expressing cells, MTII-stimulated cAMP, LANCE TR-FRET. inhibition, % at 6.5 µM. 360,000 tested, 0.48% active;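 active = inhibition above its plate's cutoff, the mean of tested wells on that plate plus 3 SD, cut at about 29% in these data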;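 also: 0% = Melanotan II alone and 100% = Melanotan II plus saturating MCL0020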
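Assay system: U2OS cells stably expressing human melanocortin 4 receptor (MC4R) / Dosing: 6.5 µM / Timing: compound 30 min, challenge 1 h, detection 1 h / Measured by: Eu-cAMP/anti-cAMP TR-FRET, emission 671 nm / Replicates: singlicate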
MC4R ag barr – MC4R agonists recruiting beta-arrestin, primary screen, cell-based, luminescence, agonist arm of biased-ligand search. U2OS MC4R beta-arrestin complementation; percent of melanotan II response, DMSO zero. activation, % at 8.9 µM. 360,000 tested, 0.98% active;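 active = activation above a per-plate cutoff, the mean activation of sample wells on that plate plus 3 SD, cut at about 8% in these data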
MC4R barr conf – MC4R beta-arrestin agonists, retest, confirmation, cell-based, luminescence, U2OS; shares compounds with MC4R ag barr; U2OS MC4R beta-arrestin recruitment; scaled DMSO 0%, Melanotan II 100%; activation, % at 8.9 µM; 2,400 tested, 31% active; AID 602192, 2012;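 active = mean activation across replicates above the hit cutoff set in the earlier primary screen, cut at about 8% in these data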
MOR-DOR barr ag – agonists of MOR-DOR heterodimerization, counter-screen for MC4R biased agonist project, cell-based, luminescence; U2OS PathHunter beta-arrestin, beta-gal luminescence; percent of deltorphin B response, DMSO zero; activation, % at 9.2 µM; shares compounds with MC4R ag barr; 2,400 tested, 5.8% active;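 active = mean activation across replicates exceeds the hit threshold derived in the earlier primary screen, cut at about 18% in these data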;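 also: 100% = deltorphin B at 0.9 µM final and 0% = DMSO alone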
An asterisk follows results filed as active; . = not tested or not shown. Rows were chosen to be rich in hits. Some 2.8% of all compounds tested hit in one or more screens of this group.

SMILES | HTR2A ag | EBI2 block | MC4R antagonist | MC4R ag barr | MC4R barr conf | MOR-DOR barr ag
CC[C@@H]1CC2=C(C(=O)OC(C)(C)O2)[C@H](c2ccc(F)cc2)O1 | -4 | 2 | . | . | . | .
NC(=O)c1ccccc1NC(=O)c1cc(S(=O)(=O)N2CCCCC2)ccc1N1CCOCC1 | -5 | 5 | 2 | -2 | . | .
CCN1CCN(c2ccc(S(=O)(=O)N3CCCCC3)cc2NC(=O)COc2ccc(F)cc2Cl)CC1 | -11 | 12 | 14 | 2 | . | .
COc1ccccc1NC(=O)NNC(=O)c1cc2ccccc2cc1O | -2 | -7 | -5 | -2 | . | .
CCC1NC(=O)c2cc3ccccc3cc2-n2c1nc1ccc(F)cc1c2=O (stereo not given) | -5 | 8 | 10 | 0 | . | .
O=C1Nc2ccccc2O/C1=C\c1ccccc1 | 12 | 4 | 11 | 13* | 1 | 5
Cc1ccc(-c2nn(-c3ccccc3)cc2CO)cc1 | -4 | -5 | 1 | 1 | . | .
CC(=O)Nc1cc(-c2ccsc2)cn2c(-c3ccc(F)cc3)cnc12 | -7 | 9 | -4 | 18* | 13* | 4
Cc1ccc(S(=O)(=O)NCCC(=O)OCC(=O)NC(=O)c2cccn2C)cc1 | 1 | -11 | 19 | 1 | . | .
CC(C)(C)OC(=O)N1CCC(C(=O)Nc2ccc(C(=O)N3CCCCC3)cc2)CC1 | 1 | -7 | 8 | 2 | . | .
O=C(CCCCn1c(=O)c2ccccc2n(Cc2ccc(F)cc2Cl)c1=O)NCc1ccco1 | -4 | -3 | 5 | 11* | 1 | 4
Cc1cc(Cl)cc2sc(NC(=O)c3ccco3)nc12 | -4 | -2 | 8 | 11* | 0 | 3
CCOc1ccccc1C(=O)N1CCC(n2nnc3cc(C(F)(F)F)ccc32)CC1 | -6 | 1 | 5 | -1 | . | .
C[C@@H]1CN([C@H](C)CO)C(=O)CCCn2nncc2CO[C@H]1CN(C)Cc1cccc(C(=O)O)c1 | 2 | 3 | 15 | 1 | . | .
NS(=O)(=O)c1ccc(CCNC(=O)CSc2nc3c(sc(=S)n3-c3ccccc3)c(=O)[nH]2)cc1 | 5 | -1 | -4 | 0 | . | .
CCc1nc2ccc(C(=O)N3CCN(C(=O)c4ccco4)CC3)cn2c1N(C)C(=O)c1cccc(OC)c1 | 6 | -9 | 12 | 2 | . | .
Cn1c2ccccc2c2cnn(CC(=O)Nc3ccc(F)cc3F)c(=O)c21 | 4 | -6 | -3 | 16* | 1 | 3
COC(=O)C1=C(C)N(Cc2ccccc2)C(=O)N[C@H]1c1cccc(C(F)(F)F)c1 | -3 | 3 | 0 | 0 | . | .
O=C(NCC1CCCN1S(=O)(=O)c1cccs1)C(=O)Nc1ccc(F)cc1 (stereo not given) | -9 | -5 | 7 | -2 | . | .
COc1ccc(C(=O)c2sc3nc(-c4ccccc4)ccc3c2N)cc1 | 4 | 11 | 24 | 1 | . | .
N#Cc1c(C(F)(F)F)cc(-c2cccs2)nc1SCc1cccnc1 | 17* | 13 | 4 | 12* | 1 | 1
COc1ccc(Cl)cc1-c1cc(C(=O)Nc2ccc(F)cc2)[nH]n1 | 1 | 20 | 2 | 16* | 0 | 9
S=c1[nH]nc(COc2ccccc2)n1/N=C/c1ccccc1Cl | -9 | 6 | 26 | 4 | . | .
CSc1ccc(CN2CCc3c([nH]c4ccccc34)C2)cc1 | -3 | -1 | 1 | 11* | 3 | 8
COc1ccccc1C(=O)N/C(N)=N/c1nc2ccccc2o1 | 5 | 27 | 5 | 4 | . | .
SMILES | HTR2A ag | EBI2 block | MC4R antagonist | MC4R ag barr | MC4R barr conf | MOR-DOR barr ag
COc1ccccc1C(=O)Nc1nnc(SCC(=O)Nc2ccc3c(c2)oc2ccccc23)s1 | 5 | -5 | 10 | -2 | . | .
Cc1c(-c2ccc(F)cc2)nc(N)c(C#N)c1-c1ccco1 | -1 | -8 | 3 | 15* | 3 | 7
COc1cc(-c2cc(NC=O)c3ncc(-c4ccccc4)n3c2)cc(OC)c1OC | -1 | 17 | -25 | 13* | 25* | 2
Brc1cc2c(cc1-c1nc3ccccc3s1)OCO2 | -13 | 12 | 8 | 15* | 1 | 4
Nc1sccc1C(=O)NC1CC1 | 0 | -7 | . | . | . | .
CN(C)c1ccc(NC(=O)/C=C/c2c(Cl)cccc2Cl)cc1 | -1 | 19 | 13 | 10* | -1 | 5
CCc1nc2ccc(C(=O)NCCOc3ccc(OC)cc3)cn2c1N(CC)CCN(C)C | 5 | 15 | -2 | 1 | . | .
CCOC(=O)c1nn(-c2cccc(OC)c2)c2nc(CC)c(C#N)c(=O)n12 | -1 | -3 | 7 | 11* | 5 | 5
Nc1c(C(=O)NCc2ccc3c(c2)OCO3)nnn1Cc1ccc(Br)cc1 | 0 | 9 | -5 | 18* | 7 | 10
O=C(Nc1ccc(Cl)cc1)OCc1cc(-c2ccccc2Cl)on1 | -2 | 5 | 4 | 11* | 8.6* | 5
Clc1ccc(-c2nnc(-c3cccc4ccccc34)o2)cc1 | 2 | 9 | 0 | 11* | 3 | 2
COC(=O)C[C@H]1C[C@H]2c3cc(NC(=O)C4CCOCC4)ccc3O[C@H]2[C@H](CO)O1 | 3 | -11 | 2 | 0 | . | .
CCC(=O)c1ccc(OCC(=O)N2CCN(S(=O)(=O)c3ccc(Cl)s3)CC2)cc1 | -2 | 42 | 3 | -2 | . | .
CCc1nc2ccc(C(=O)NCCOc3ccc(OC)cc3)cn2c1N(C)C(=O)Cc1ccccc1 | 3 | 25 | -2 | -2 | . | .
CCN1CCN(CC(=O)Nc2cc(C(F)(F)F)ccc2OCCOC)CC1 | -5 | -7 | -4 | 0 | . | .
CCn1c(C)cc(C(=O)COC(=O)CNC(=O)c2ccco2)c1C | -4 | -1 | 12 | -2 | . | .
Cc1cc(NC(=O)Cc2csc(-c3ccccc3)n2)ccc1Br | 1 | 6 | 15 | 15* | 3 | 7
